{"source": "paper PMC3383288", "about": "(International Journal of Nanomedicine, 2012)", "key": {"[1]": {"assay": "Toxicity dose-finding study in nude mice", "type": "in vivo"}, "[2]": {"assay": "Tissue distribution in tumor-bearing mice", "type": "in vivo, nude mice", "conditions": "for AUC of DTX: native DTX 10 mg/kg", "summary_of_the_method": "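Female nude mice bearing subcutaneous xenografts (cells in 50% Matrigel) got a single iv dose when tumors reached about 400 mm3. Free drug was sampled at 0.083, 1, 6, 24 and 48 h (n = 3 per time). Heart blood was taken under ether into heparin, and plasma was spun at 4°C. Organs were rinsed, stored at −30°C and homogenized 25% w/w in PBS pH 7.4. Drug was quantified by reversed-phase HPLC at 40°C.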"}, "[3]": {"test_system": "MDA-MB-231 human breast tumor", "assay": "MDA-MB-231 human breast tumor xenograft model", "type": "in vivo, nude mice", "summary_of_the_method": "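3 × 10^6 cells in 50% Matrigel were injected subcutaneously into the backs of female 5-week-old nude mice. Dosing started on day 0: three tail-vein iv injections at 4-day intervals, with an untreated control group. Tumor volume and body weight were tracked. Points are means of seven mice with standard error.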"}, "[4]": {"test_system": "OCUM-2MLN human scirrhous gastric carcinoma", "assay": "OCUM-2MLN orthotopic scirrhous gastric carcinoma model", "type": "in vivo, nude mice", "conditions": "DTX 10 mg/kg; data not shown"}, "[5]": {"assay": "Toxicology studies in mice", "type": "in vivo, mice (Crlj:CD1 (ICR))", "conditions": "for ALT / AST / CRE / UN: native DTX 10 mg/kg iv x3 at 4-day intervals, one mouse", "summary_of_the_method": "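Male Crlj:CD1 (ICR) mice (n = 10) received iv dosing three times at 4-day intervals, and condition and body weight were followed for 49 days. Mice were killed one at a time for blood collection and autopsy, including macroscopic review of liver and bone marrow. AST, ALT, creatinine and urea nitrogen were run on a clinical chemistry analyzer, with hematology on an automated analyzer.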"}, "[6]": {"assay": "Toxicology study in cynomolgus monkeys", "type": "in vivo", "summary_of_the_method": "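Male cynomolgus monkeys aged 3–4 years (2.5–3.7 kg, n = 3) were dosed iv three times at 2-week intervals. Food consumption, general condition and body weight were followed for 42 days. White blood cell and neutrophil counts were monitored. Values are means of three monkeys with standard deviation.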"}, "[7]": {"conditions": "once-every-3-week schedule; cited from earlier work"}, "advanced gastric cancer": {"test_system": "advanced gastric cancer", "conditions": "monotherapy, patients with advanced gastric cancer; cited from earlier work"}, "[8]": {"conditions": "native DTX 3 mg/kg iv three times at 2-week intervals"}}, "data": [{"molecule": "CC(=O)O[C@@]12CO[C@@H]1C[C@H](O)[C@@]1(C)C(=O)[C@H](O)C3=C(C)[C@@H](OC(=O)[C@H](O)[C@@H](NC(=O)OC(C)(C)C)c4ccccc4)C[C@@](O)([C@@H](OC(=O)c4ccccc4)[C@H]21)C3(C)C", "note": "[Native DTX, Docetaxel]", "values": [{"measurement": "MTD converted to human equivalent", "setting": "[1]; mouse MTD 10 mg/kg, three times at 4-day intervals", "result": 30.3, "unit": "mg/m^2"}, {"measurement": "body weight change", "setting": "[1]; native DTX 15 mg/kg vs less than 15 mg/kg, iv three times every 4 days", "result": "significant decrease in body weight"}, {"measurement": "AUC of DTX", "setting": "[2]; Heart", "result": "9.5 μg/g or mL · h"}, {"measurement": "AUC of DTX", "setting": "[2]; Kidney", "result": "44.2 μg/g or mL · h"}, {"measurement": "AUC of DTX", "setting": "[2]; Liver", "result": "40.1 μg/g or mL · h"}, {"measurement": "AUC of DTX", "setting": "[2]; Lung", "result": "13.6 μg/g or mL · h"}, {"measurement": "AUC of DTX", "setting": "[2]; Plasma", "result": "6.7 μg/g or mL · h"}, {"measurement": "AUC of DTX", "setting": "[2]; Spleen", "result": "27.3 μg/g or mL · h"}, {"measurement": "AUC of DTX", "setting": "[2]; Tumor", "result": "12.6 μg/g or mL · h"}, {"measurement": "time DTX in plasma remained over 0.1 μg/mL", "setting": "[2]; native DTX 10 mg/kg iv", "result": "less than 5 hours"}, {"measurement": "maximum body weight loss", "setting": "[3]; native DTX 10 mg/kg iv x3, mice bearing MDA-MB-231 xenograft", "result": "approximately 10%"}, {"measurement": "effect on tumor growth", "setting": "[3]; three injections at 4-day intervals, NC-6301 50 mg/kg, native DTX 10 mg/kg", "result": "transient and slight regression"}, {"measurement": "body weight loss compared with NC-6301 at the higher dose", "setting": "[4]", "result": "worse"}, {"measurement": "ALT", "setting": "[5]; Day 1", "result": 28, "unit": "U/L"}, {"measurement": "AST", "setting": "[5]; Day 1", "result": 85, "unit": "U/L"}, {"measurement": "CRE", "setting": "[5]; Day 1", "result": 0.07, "unit": "mg/dL"}, {"measurement": "UN", "setting": "[5]; Day 1", "result": 26.1, "unit": "mg/dL"}, {"measurement": "ALT", "setting": "[5]; Day 7", "result": 44, "unit": "U/L"}, {"measurement": "AST", "setting": "[5]; Day 7", "result": 239, "unit": "U/L"}, {"measurement": "CRE", "setting": "[5]; Day 7", "result": 0.17, "unit": "mg/dL"}, {"measurement": "UN", "setting": "[5]; Day 7", "result": 27.1, "unit": "mg/dL"}, {"measurement": "ALT", "setting": "[5]; Day 10", "result": 23, "unit": "U/L"}, {"measurement": "AST", "setting": "[5]; Day 10", "result": 91, "unit": "U/L"}, {"measurement": "CRE", "setting": "[5]; Day 10", "result": 0.14, "unit": "mg/dL"}, {"measurement": "UN", "setting": "[5]; Day 10", "result": 25.4, "unit": "mg/dL"}, {"measurement": "ALT", "setting": "[5]; Day 14", "result": 19, "unit": "U/L"}, {"measurement": "AST", "setting": "[5]; Day 14", "result": 62, "unit": "U/L"}, {"measurement": "CRE", "setting": "[5]; Day 14", "result": 0.20, "unit": "mg/dL"}, {"measurement": "UN", "setting": "[5]; Day 14", "result": 30.5, "unit": "mg/dL"}, {"measurement": "ALT", "setting": "[5]; Day 21", "result": 24, "unit": "U/L"}, {"measurement": "AST", "setting": "[5]; Day 21", "result": 71, "unit": "U/L"}, {"measurement": "CRE", "setting": "[5]; Day 21", "result": 0.12, "unit": "mg/dL"}, {"measurement": "UN", "setting": "[5]; Day 21", "result": 20.0, "unit": "mg/dL"}, {"measurement": "ALT", "setting": "[5]; Day 28", "result": 22, "unit": "U/L"}, {"measurement": "AST", "setting": "[5]; Day 28", "result": 65, "unit": "U/L"}, {"measurement": "CRE", "setting": "[5]; Day 28", "result": 0.15, "unit": "mg/dL"}, {"measurement": "UN", "setting": "[5]; Day 28", "result": 41.4, "unit": "mg/dL"}, {"measurement": "ALT", "setting": "[5]; Day 35", "result": 46, "unit": "U/L"}, {"measurement": "AST", "setting": "[5]; Day 35", "result": 171, "unit": "U/L"}, {"measurement": "CRE", "setting": "[5]; Day 35", "result": 0.12, "unit": "mg/dL"}, {"measurement": "UN", "setting": "[5]; Day 35", "result": 28.0, "unit": "mg/dL"}, {"measurement": "ALT", "setting": "[5]; Day 42", "result": 27, "unit": "U/L"}, {"measurement": "AST", "setting": "[5]; Day 42", "result": 83, "unit": "U/L"}, {"measurement": "CRE", "setting": "[5]; Day 42", "result": 0.11, "unit": "mg/dL"}, {"measurement": "UN", "setting": "[5]; Day 42", "result": 22.1, "unit": "mg/dL"}, {"measurement": "ALT", "setting": "[5]; Day 49", "result": 22, "unit": "U/L"}, {"measurement": "AST", "setting": "[5]; Day 49", "result": 56, "unit": "U/L"}, {"measurement": "CRE", "setting": "[5]; Day 49", "result": 0.12, "unit": "mg/dL"}, {"measurement": "UN", "setting": "[5]; Day 49", "result": 23.5, "unit": "mg/dL"}, {"measurement": "myelosuppression", "setting": "[5]; NC-6301 50 mg/kg, native DTX 10 mg/kg, data not shown", "result": "mild and transient"}, {"measurement": "change in liver- or kidney-related blood test markers", "setting": "[5]; three injections, NC-6301 50 mg/kg, native DTX 10 mg/kg, 49 days", "result": "No significant change"}, {"measurement": "adverse effects", "setting": "[6]; native DTX 3 mg/kg", "result": "adverse effects including gastrointestinal symptoms"}, {"measurement": "additional weight lost compared with animals administered NC-6301", "setting": "[6]; [8]", "result": "up to 20%"}, {"measurement": "white blood cell count and neutrophil count", "setting": "[6]; [8]", "result": "significantly decreased"}, {"measurement": "decrease in food consumption", "setting": "[6]; native DTX 3 mg/kg, NC-6301 3 or 6 mg/kg, iv three times at 2-week intervals", "result": "critical decrease"}, {"measurement": "MTD in humans", "setting": "[7]", "result": 100, "unit": "mg/m^2"}, {"measurement": "response rate", "setting": "advanced gastric cancer", "result": 20, "unit": "%"}]}]}
